Laboratory results: the RNAGym collection of RNA variant scans (doi:10.1126/science.aae0568)
This sample holds only a part of the variants without activity.

B1: tRNA (parent)
chain: GUUCCGUUGGCGUAAUGGUAACGCGUCUCCCUCCUAAGGAGAAGACUGCGGGUUCGAGUCCCGUACGGAACG

Variants of: B1
Assay: yeast fitness relative to wild type (ratio to wild type); higher = fitter; tRNA-Arg(CCU), competitive growth, 37 C, YPD
How it was run: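 A pool of Saccharomyces cerevisiae strains, each with a tRNA-Arg(CCU) gene variant at the native genomic locus, was competed in YPD at 37°C for 24 hours across six parallel replicates. The variants had been chemically synthesised at a 3% per-site mutation rate over 69 sites, and gene amplicons before and after competition were read by 100-nucleotide paired-end sequencing. Darwinian fitness relative to wild type rested on changes in genotype frequencies. Genotypes required ≥ 100 starting reads, and estimates < 0.5 were set to 0.5.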

Variant	yeast fitness
GUUCCGUUGGCGUAAUGGUAACGCGUCUCCCUCCUAAGCAGAAGACUGCGGGUUGGAGACCCAUACGGAACG [G39C C55G U59A G63A]	≤ 0.5
GUUCCGUUGGCGUAAUGGUAACGCGUCUCCCUCCUAAGAAGAAGACUGCGGGUUCGACUCCCGUACGGAACG [G39A G58C]	0.948
GUUCCGUUGGCGUAAUGGUAACGCGUCUCCCUCCUAAGCAGAAGACUGCGGGUUCGAGUCCCGUAUGGUACG [G39C C66U A69U]	0.551
GUUCCGUUGGCGUAAUGGUAACGCGUCUCCCUCCUAAGAAGAAGACUGCGGGUUCGAAUCCCGUACGGCACG [G39A G58A A69C]	0.592
GUUCCGUUGGCGUAAUGGUAACGCGUCUCCCUCCUAAGCAGAAGACUGCGGGUUCGAGUGCCGUACCGAACG [G39C C60G G67C]	≤ 0.5
GUUCCGUUGGCGUAAUGGUAACGCGUCUCCCUCCUAAGCAGAAGACUGAGAGUUCGAGUCCCGUACGGAACG [G39C C49A G51A]	≤ 0.5
GUUCCGUUGGCGUAAUGGUAACGCGUCUCCCUCCUAAGAAGAAGACUGCGGGUUCCAGUCCCGUAAGGAACG [G39A G56C C66A]	≤ 0.5
GUUCCGUUGGCGUAAUGGUAACGCGUCUCCCUCCUAAGAAGUAGACUGAGGGUUCGAGUCCCGUACGGAACG [G39A A42U C49A]	≤ 0.5
GUUCCGUUGGCGUAAUGGUAACGCGUCUCCCUCCUAAGCAGAAGACUGCGGGUUCGAGUCCCGUACGGACCG [G39C A70C]	0.769
GUUCCGUUGGCGUAAUGGUAACGCGUCUCCCUCCUAAGCAGAAGACUGCGGGUUCGAGUCCCGUACGGAUCG [G39C A70U]	0.873
GUUCCGUUGGCGUAAUGGUAACGCGUCUCCCUCCUAAGCAGAAGACUGCGGGUUCGAGUCCCGUACGGAGCG [G39C A70G]	0.915
GUUCCGUUGGCGUAAUGGUAACGCGUCUCCCUCCUAAGAAGAAGACUACGGGUUCGAGUCCCGUACGGAACG [G39A G48A]	0.94
GUUCCGUUGGCGUAAUGGUAACGCGUCUCCCUCCUAAGAAGAAGACUGCGGCUUCGAGUCCCGUACGGAACG [G39A G52C]	0.612
GUUCCGUUGGCGUAAUGGUAACGCGUCUCCCUCCUAAGCAGAAGACUGCGGGUUUGAGUCCCGUACGGAACG [G39C C55U]	0.572
GUUCCGUUGGCGUAAUGGUAACGCGUCUCCCUCCUAAGCGGAAGACUCCGGGUUCGAGUCCCGUACGGAACG [G39C A40G G48C]	≤ 0.5
GUUCCGUUGGCGUAAUGGUAACGCGUCUCCCUCCUAAGAAGAAGACAGCGGGUUCGAGUCCCGUACGCAACG [G39A U47A G68C]	0.597
GUUCCGUUGGCGUAAUGGUAACGCGUCUCCCUCCUAAGAAGAAGACUGCGGGUUCGAGUCCCGCACGGAACG [G39A U64C]	1.01
GUUCCGUUGGCGUAAUGGUAACGCGUCUCCCUCCUAAGCAGACGGCUGCGGGUUCGAGUCCCGUACGGAACG [G39C A43C A45G]	≤ 0.5
GUUCCGUUGGCGUAAUGGUAACGCGUCUCCCUCCUAAGCAGAAGAGUGCGGGUUCGAGUCCCGUACGGAUCG [G39C C46G A70U]	0.603

Variant	yeast fitness
GUUCCGUUGGCGUAAUGGUAACGCGUCUCCCUCCUAAGAAGAAGAUUGCGGGUUCGAGUCCCGUACAGAACG [G39A C46U G67A]	0.575
GUUCCGUUGGCGUAAUGGUAACGCGUCUCCCUCCUAAGAAGAAGCCUGCGGGUUCGAGUCCCGUUUGGAACG [G39A A45C A65U C66U]	≤ 0.5
GUUCCGUUGGCGUAAUGGUAACGCGUCUCCCUCCUAAUGGGAAGACUGUGGGUUCGAGUCCCGUACGGAACG [G38U A40G C49U]	≤ 0.5
GUUCCGUUGGCGUAAUGGUAACGCGUCUCCCUCCUAAGAAGAAGACUGCGGGUUCGAGUUCCGUACGGAACG [G39A C60U]	0.81
GUUCCGUUGGCGUAAUGGUAACGCGUCUCCCUCCUAAGAAGAAGACUGCGGGUUCGAGUCGCGUACGGAUCG [G39A C61G A70U]	≤ 0.5
GUUCCGUUGGCGUAAUGGUAACGCGUCUCCCUCCUAAGCAGAAGACUGUGGGUUCGAGUCCCGUUCGGAACG [G39C C49U A65U]	≤ 0.5
GUUCCGUUGGCGUAAUGGUAACGCGUCUCCCUCCUAAGAAGAAGACUCCGGGUUCGAGUCACGUACGGAACG [G39A G48C C61A]	≤ 0.5
GUUCCGUUGGCGUAAUGGUAACGCGUCUCCCUCCUAAUGAGAAGACUGCGGGUUCGAGUCCCGUACGGCACG [G38U A69C]	0.892
GUUCCGUUGGCGUAAUGGUAACGCGUCUCCCUCCUAAGAAGAAAACUGCGGGUUCGAGUCCCGUACGGAACG [G39A G44A]	0.846
GUUCCGUUGGCGUAAUGGUAACGCGUCUCCCUCCUAAGACGAAGACUGCGGGUUCGAGUUCCGUACGUAACG [G39A A40C C60U G68U]	≤ 0.5
GUUCCGUUGGCGUAAUGGUAACGCGUCUCCCUCCUAAUGAGAAGAAUGCGGGUUCGAGUCCCGUACGGAACG [G38U C46A]	0.783
GUUCCGUUGGCGUAAUGGUAACGCGUCUCCCUCCUAAGCAGAUGACUGCGGGCUCGAGUCCCGUACGGAACG [G39C A43U U53C]	0.606
GUUCCGUUGGCGUAAUGGUAACGCGUCUCCCUCCUAAGCAGAAGGCUGCGGGUUCGAGUCCCGUACGGAACG [G39C A45G]	0.661
GUUCCGUUGGCGUAAUGGUAACGCGUCUCCCUCCUAAGCAGAGGACUCCAGGUUCGAGUCCCGUACGGAACG [G39C A43G G48C G50A]	≤ 0.5
GUUCCGUUGGCGUAAUGGUAACGCGUCUCCCUCCUAAGAAGAAGACUGCGGGUUCGAGUCCCGUACCGAACG [G39A G67C]	0.825
GUUCCGUUGGCGUAAUGGUAACGCGUCUCCCUCCUAAUGAGAAGACUGCGGGUUCGAGUCCCAUACGGAACG [G38U G63A]	0.743
GUUCCGUUGGCGUAAUGGUAACGCGUCUCCCUCCUAAGAAGAAGACCGCGGGUUCGAGUCCCGUACGGAACG [G39A U47C]	1
GUUCCGUUGGCGUAAUGGUAACGCGUCUCCCUCCUAAGAAGAAGACUGCGGGAUCGAGUCCCGUACGGAGCG [G39A U53A A70G]	≤ 0.5
GUUCCGUUGGCGUAAUGGUAACGCGUCUCCCUCCUAAGCAGACGGCUGCGGGUUCGAGUGCCGUACGGAACG [G39C A43C A45G C60G]	≤ 0.5
